# Screening results: PubChem BioAssay, The Scripps Research Institute Molecular Screening Center
# An excerpt weighted towards active compounds, which were near 1.9% of everything screened.
# CHRM4 PAM – CHRM4 positive allosteric modulation. P08173. CHO-K1 hM4/Gqi5, Fluo-8 calcium fluorescence, ACh EC20; 0% = ACh EC20, 100% = maximal ACh. 0.4% of 360,000 active. activation, % at 3 µM;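 active = activation above its plate's cutoff, the mean activation of sample wells plus 3 SD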
# M4 antag – antagonists of human muscarinic M4 receptor (CHRM4); CHO-hM4 cells, ACh EC80, Fluo-8 calcium fluorescence; inhibition, % at 3 µM; 0.73% of 360,000 active; AID 624125;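 active = inhibition above its plate's cutoff, the mean inhibition of sample wells plus 3 SD, cut at about 27% in these data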;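 also: 0% = acetylcholine EC80 with DMSO and 100% = DMSO without agonist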
# CHRM5 antagonist – CHRM5 antagonism in calcium assay; P08912; CHO-hM5 cells, Fluo-8 calcium fluorescence, ACh EC80; inhibition, % at 3 µM; 0.59% of 360,000 active; AID 624040;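 active = inhibition above a per-plate cutoff, the mean of that plate's test compounds plus 3 SD, cut at about 27% in these data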;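 also: 0% = acetylcholine EC80 with DMSO and 100% = DMSO without agonist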
# Target sequence (P08912 whole entry, looked up): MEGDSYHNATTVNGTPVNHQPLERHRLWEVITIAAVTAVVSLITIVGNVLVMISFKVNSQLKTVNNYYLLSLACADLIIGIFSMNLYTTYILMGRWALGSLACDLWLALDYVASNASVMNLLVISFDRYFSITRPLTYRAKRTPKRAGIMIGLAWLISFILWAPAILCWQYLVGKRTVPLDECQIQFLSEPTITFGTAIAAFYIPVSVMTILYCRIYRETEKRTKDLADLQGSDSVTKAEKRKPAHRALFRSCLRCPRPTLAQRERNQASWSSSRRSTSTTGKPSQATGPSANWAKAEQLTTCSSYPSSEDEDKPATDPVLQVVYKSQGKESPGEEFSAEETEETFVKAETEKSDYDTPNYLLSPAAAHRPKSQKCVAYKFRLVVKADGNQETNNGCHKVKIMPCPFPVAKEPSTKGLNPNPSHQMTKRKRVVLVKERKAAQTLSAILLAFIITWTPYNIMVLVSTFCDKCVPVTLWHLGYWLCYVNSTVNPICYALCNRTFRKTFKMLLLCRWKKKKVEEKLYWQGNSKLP
# CHRM4 agonist – CHRM4 agonism in calcium assay; P08173; CHO-K1 hM4/Gqi5, Fluo-8 calcium fluorescence; vehicle 0%, full acetylcholine response 100%; activation, % at 3 µM; 0.14% of 360,000 active; AID 624127;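 active = activation above the run mean over all test wells plus 3 SD, cut at about 32% in these data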;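 also: peak over basal fluorescence ratio per well then scaled between controls; 0% = DMSO wells and 100% = acetylcholine at EC100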
# CHRM5 agonist – agonists of human muscarinic M5 receptor (CHRM5) | CHO-K1 hM5 cells, Fluo-8 calcium fluorescence; 0% DMSO wells, 100% maximal acetylcholine response | activation, % at 3 µM | 0.19% of 360,000 active;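 active = activation above the run's mean over test compounds plus 3 SD, cut at about 23% in these data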;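 also: signal is peak over basal fluorescence ratio across the kinetic read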
# CHRM5 PAM – CHRM5 positive allosteric modulation; activation, % at 3 µM; 0.3% of 360,000 active; AID 624038; P08912; CHO-K1 hM5, Fluo-8 calcium, ACh EC20 PAM; 0% = ACh EC20, 100% = ACh EC100;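 active = activation above the run cutoff, the mean activation of all test compounds plus 3 SD, cut at about 18% in these data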
#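 System – CHO-K1 hM5 cells · Compound – 3 µM, single dose · Incubation – compound preincubation 140 s before EC20 acetylcholine addition · Technique – Fluo-8 calcium fluorescence · Measure – Max/basal fluorescence ratio as % of EC20–EC100 ACh window · Benchmarks – low control EC20 acetylcholine (0%), high control EC100 acetylcholine (100%) · Replication – singlicate, one well per test compound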
# The depositor's hits bear a star.
SMILES,CHRM4 PAM,M4 antag,CHRM5 antagonist,CHRM4 agonist,CHRM5 agonist,CHRM5 PAM
CCOC(=O)C1=C(C)N(CCCC(=O)O)C(=O)NC1c1ccccc1 (stereo not drawn),5,1,11,1,3,-1
O=C(NCCCn1ccnc1)c1ccc(C(F)(F)F)cc1,4,-16,-4,1,-6,1
CCOC(=O)N1CCN(C(=O)c2ccc3c(=O)n(CCC4=CCCCC4)c(=O)[nH]c3c2)CC1,-24,39*,6,2,-4,-8
O=C(Nc1nncs1)C1CCCC1,-2,-8,-9,1,6,19*
CCCC(=O)Nc1ccc(C(=O)NNC(=S)NC(=O)c2ccc(Br)o2)cc1,-13,34*,7,-1,-1,-5
Cc1cc2nc3c(=O)n(CCc4ccccc4)c(=O)[nH]c3nc2cc1N,-2,0,6,9,32*,-7
O=C(Nc1nnc(SCCC2OCCO2)s1)C1CC(=O)N(c2ccccc2)C1 (stereo not drawn),-3,-8,-5,3,-1,0
CCOC(=O)C1C(=O)C=C(/C=C/c2ccc(N(C)C)cc2)CC1c1ccccc1 (stereo not drawn),-12,13,20,14,29*,-9
CCOc1ccc2ccccc2c1C1NC(=S)N(C)C(C)=C1C(=O)OC (stereo not drawn),0,-1,6,0,-3,0
CCc1ccc(NC(=O)Cn2cnc3sc(C)c(S(=O)(=O)N4CCOCC4)c3c2=O)cc1,-6,0,-2,21,0,0
CCOC(=O)c1oc2ccc(Cl)cc2c1NC(C)=O,20*,-9,8,2,-1,1
CCCNC(=O)CN(c1ccccc1)S(=O)(=O)c1ccc(OC)c(OC)c1,7,-13,-12,3,-1,7
c1ccc(-c2ccc(OCCCNC3CCCC3)cc2)cc1,-22,39*,33*,30,4,-16
O=C1CN(Cc2cc(=O)oc3cc4c(cc23)CCC4)CCN1,10,-7,-2,0,-4,-1
Cc1ccc(NC(=O)c2cncc(Br)c2)c([N+](=O)[O-])c1,23*,-9,-1,1,0,-2
C[C@@H]1CC[C@H](O)/C=C/C(=O)O[C@H](C)CC[C@H](O)/C=C/C(=O)O1,0,-4,5,1,37*,-10
C=CCC[C@@H](Cc1ccc(F)cc1)C(=O)OC[C@H]1CCCN1C(=O)[C@@H](CC=C)CC(=O)N[C@H](CO)Cc1ccccc1,-11,31*,6,19,3,-19
CCOC(=O)c1oc2ccccc2c1NC(=O)C(C)(C)C,5,-6,6,-1,-1,5
CC1(C(=O)Nc2ccc3c(c2)OCO3)CCN1Cc1csc2ccccc12 (stereo not drawn),-12,11,13,3,-3,-20
CC1=CC(C/C(C)=C/COc2ccc3ccc(=O)oc3c2)OC1=O (stereo not drawn),35*,-15,7,9,1,-2
Cc1ccc(N(CCC#N)C(=O)COC(=O)c2nc3nc(C)cc(C)n3n2)cc1,0,6,-4,1,5,2
Cc1ccc(C)c(/C(O)=C2\C(=O)C(=O)N(CCCn3ccnc3)C2c2cccnc2)c1 (stereo not drawn),6,-13,8,0,-1,20*
CCOC(=O)Cn1nc(C)n(-c2ccc(C(C)(C)C)cc2)c1=O,9,-3,6,0,1,21*
COC(=O)c1cc(NC(=O)Nc2ccccc2)ccc1Cl,-21,-2,31*,25,8,-19
O=C(CCNC(=O)N1CC(=O)Nc2ccccc21)NCCc1cccc(F)c1,6,-2,-6,0,-4,-1
CCOC(=O)C1C(=O)C=C(c2ccc(C)cc2)CC1c1ccccc1 (stereo not drawn),-5,-3,1,1,-6,-9
O=C(NCCc1ccccn1)c1ccc(OC2CCN(Cc3ccccn3)CC2)cc1,-1,1,-2,1,-4,2
